High-throughput results (PubChem)
Fam108B inh: Fam108B inhibition, counter-screen for RBBP9 inhibitors; recombinant Fam108B, FP-Rh probe fluorescence polarization; inhibition, % at 9.51 µM; 300,000 compounds, 0.33% hits;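 active means inhibition above the screen mean inhibition plus 3 SD, computed separately per campaign, cut at about 18% in these data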;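 further: inhibitors lower polarization as less probe binds the enzyme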
PAD4 inh: PAD4 (human) enzyme inhibition | Q9UM07 | recombinant PAD4, RCA probe fluorescence polarization | inhibition, % at 6.36 µM | 330,000 compounds, 0.41% hits | AID 485272;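 active means percent inhibition above a cutoff equal to the mean of all tested compounds plus 3 SD, cut at about 15% in these data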;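 further: 0% = PAD4 with RCA probe and DMSO and 100% = probe without PAD4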
LYPLA2 inh: LYPLA2 (human) inhibition in PME1 counter-screen; inhibition, % at 5.9 µM; 320,000 compounds, 0.38% hits; AID 2177; recombinant LYPLA2, FP-Rh probe fluorescence polarization; O95372;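 active means inhibition above the screen-wide mean plus 3 SD, limit set per campaign, cut at about 26% in these data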;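 further: 0% = LYPLA2 with DMSO and 100% = wells lacking LYPLA2 enzyme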
Target sequence (O95372 whole entry, looked up): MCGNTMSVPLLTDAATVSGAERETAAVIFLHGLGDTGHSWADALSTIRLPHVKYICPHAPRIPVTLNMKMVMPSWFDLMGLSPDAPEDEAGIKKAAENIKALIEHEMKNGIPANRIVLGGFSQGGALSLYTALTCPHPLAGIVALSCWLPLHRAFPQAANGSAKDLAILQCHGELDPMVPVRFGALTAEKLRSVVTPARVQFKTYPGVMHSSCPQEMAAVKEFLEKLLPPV
LYPLA1 inh: LYPLA1 (human) inhibition in PME1 counter-screen. O75608. 320,000 compounds, 0.16% hits. inhibition, % at 5.9 µM. recombinant LYPLA1, FP-Rh probe fluorescence polarization;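 active means inhibition above the mean of all tested compounds plus 3 SD, set per campaign, cut at about 14% in these data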;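 further: inhibitors block serine hydrolase probe labeling of LYPLA1 so polarization falls; 0% = enzyme with DMSO and 100% = wells lacking LYPLA1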
Target sequence (O75608 whole entry, looked up): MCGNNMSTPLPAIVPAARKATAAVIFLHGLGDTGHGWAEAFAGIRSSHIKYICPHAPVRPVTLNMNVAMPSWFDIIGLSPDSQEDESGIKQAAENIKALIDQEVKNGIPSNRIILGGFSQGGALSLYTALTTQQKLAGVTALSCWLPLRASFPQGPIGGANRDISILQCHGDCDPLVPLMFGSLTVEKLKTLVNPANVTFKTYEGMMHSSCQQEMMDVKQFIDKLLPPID
PME-1 inh: PME-1 (human) inhibition | Q9Y570 | recombinant PME-1, FP-Rh probe fluorescence polarization | inhibition, % at 5.9 µM | 320,000 compounds, 0.53% hits | AID 2130;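 active means inhibition above the campaign mean of all compounds plus 3 SD, cut at about 26% in these data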;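 further: competitive labeling of PME-1 active site by serine hydrolase directed probe; 0% = PME-1 with DMSO and 100% = wells lacking PME-1 enzyme; inhibitors block probe labeling so polarization falls and inhibition rises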
RBBP9 inh: inhibitors of human serine hydrolase RBBP9; O75884; recombinant RBBP9, FP-Rh probe fluorescence polarization; inhibition, % at 7.94 µM; 220,000 compounds, 0.2% hits; AID 1515;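 active means inhibition above the campaign mean of all tested compounds plus 3 SD, cut at about 14% in these data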;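 further: plate controls were DMSO wells with RBBP9 for no effect and wells lacking RBBP9 protein for full effect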
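Test system: recombinant human RBBP9; Timing: 30 min then 45 min, 25 °C; Detection: fluorescence polarization; Control set: RBBP9 with DMSO as uninhibited control, no-protein wells as full inhibition; Compound dosing: one concentration, 7.94 µM nominal, 0.794% DMSO; Probe or stimulus: FP-Rh activity-based probe, 375 nM before mixing.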
LYPLA1 confirm: LYPLA1 (human) inhibition, confirmation counter-screen. recombinant LYPLA1, FP-Rh probe fluorescence polarization. 480 compounds, 69% hits. inhibition, % at 5.9 µM. shares compounds with LYPLA1 inh;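 active means mean inhibition across replicates above the hit cutoff set in the primary screen, cut at about 15% in these data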;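 further: loss of FP-Rh probe labeling of LYPLA1 seen as lower polarization; 0% = LYPLA1 with DMSO and 100% = wells lacking LYPLA1 enzyme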
LYPLA2 confirm: LYPLA2 (human) inhibition, confirmation counter-screen; recombinant LYPLA2, FP-Rh probe fluorescence polarization; shares compounds with LYPLA2 inh; inhibition, % at 5.9 µM; 1,100 compounds, 72% hits;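 active means mean inhibition across replicates above the hit cutoff set in the primary screen, cut at about 26% in these data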;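 further: blocked labeling of the enzyme by serine hydrolase FP-Rh probe lowers polarization; 0% = enzyme with DMSO and 100% = wells lacking LYPLA2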
LYPLA2 gel ABPP: inhibitors of human LYPLA2; shares compounds with LYPLA2 inh; rhLYPLA2 in mouse brain proteome, gel ABPP FP-Rh; inhibition, % at 20 µM; 150 compounds, 30% hits;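 active means inhibition of LYPLA2 enzyme probe labeling above about 50%, limit read from the data; inactive means inhibition below that limit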;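 further: loss of FP-Rh probe labeling of the LYPLA2 gel band measured as band density; 0% = DMSO only control band and 100% = blank gel background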
PAD4 FP conf: PAD4 (human) inhibition, confirmed; shares compounds with PAD4 inh; recombinant PAD4, RCA probe fluorescence polarization; inhibition, % at 6.36 µM; 1,200 compounds, 28% hits; AID 488796;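 active means mean inhibition across replicates above the hit cutoff set by the earlier primary screen, cut at about 15% in these data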;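 further: inhibitors block active-site labeling by the probe so polarization falls; 0% = PAD4 with probe and DMSO and 100% = probe without PAD4 enzyme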
* marks the source's active call; other numbers are inactive results; . = not tested or not shown. This is a sample that favours compounds with a hit; in the whole collection about 1.3% have one here.

SMILES | Fam108B inh | PAD4 inh | LYPLA2 inh | LYPLA1 inh | PME-1 inh | RBBP9 inh | LYPLA1 confirm | LYPLA2 confirm | PAD4 FP conf | others
O=C(Oc1ccc(-c2cnc3ccccc3n2)cc1)c1ccco1 | 4 | 36* | 0 | 1 | -4 | -5 | . | . | 35*
C/C(=N\Nc1nc(-c2ccccc2)cs1)c1cccs1 | 0 | 4 | 1 | 0 | 4 | -5 | . | . | .
COc1ccc([C@H]2CC(=O)C=C(c3ccc(C)c([N+](=O)[O-])c3)C2)cc1 | . | -4 | 15 | 18* | 5 | . | 17* | . | .
COc1ccc(CCNC(=O)CN(c2ccccc2OC)S(C)(=O)=O)cc1OC | -2 | -1 | 7 | 2 | -3 | -4 | . | . | .
CC(=O)N(C1=C(N2CCOCC2)C(=O)c2ccccc2C1=O)c1ccc(C(=O)O)cc1 | 1 | 17* | 1 | 2 | 7 | -2 | . | . | -6
CCOC(=O)c1c(C)[nH]c(C(=O)OCCOc2ccccc2C)c1C | . | . | . | . | . | -11 | . | . | .
N#Cc1ccc(OCC(=O)Nc2ccccc2NS(=O)(=O)c2cccs2)cc1 | 2 | 4 | -1 | -7 | 14 | -12 | . | . | .
CCOC(=O)N1CCN(CC(=O)Nc2sccc2C#N)CC1 | 7 | -2 | 45* | 10 | 5 | -3 | . | 39* | .
C/C(=C\c1ccccc1)CN1CCN(c2cccc(Cl)c2)CC1 | 0 | -4 | 37* | 25* | -5 | -3 | 42* | 44* | .
COc1ccc(C(C(=O)NC(C)(C)C)N(C(=O)CCC(=O)Nc2cc(C)on2)c2ccccc2F)cc1 (stereo not drawn) | 0 | 2 | 2 | 15* | 2 | . | 1 | . | .
Cc1nc([N+](=O)[O-])c(N2CCN(Cc3ccccc3)CC2)n1Cc1ccccc1 | 0 | 1 | -1 | 33* | 6 | -1 | 33* | . | .
Cc1ccc2c(=O)n3c(nc2c1)C(Cc1ccccc1)NC(=O)c1cc(Cl)ccc1-3 (stereo not drawn) | . | -4 | . | . | . | . | . | . | .
COc1ccccc1-n1cc(C(=O)NCC(=O)N2CCN(Cc3ccccc3)CC2)c2ccccc2c1=O | -5 | -2 | 84* | 16* | 2 | -2 | 22* | 81* | .
Cn1ccnc1SCC(=O)Nc1ccc(Br)cc1C(F)(F)F | 1 | 2 | 12 | 8 | 5 | . | . | . | .
COc1ccc(NC(=O)C2CCC(CNc3c(N4CCC(C)CC4)c(=O)c3=O)CC2)cc1OC (stereo not drawn) | 0 | -4 | 6 | 24* | 0 | -1 | 26* | . | .
CCCC(=Nc1ccc(N)cc1)C1=C(O)C(C(=O)OC)C(C)(C)CC1=O (stereo not drawn) | 16 | 67* | 28* | 15* | 34* | 2 | 2 | 5 | 1
Clc1cccc(Cl)c1C1Nc2cccc3cccc(c23)N1 | 6 | 2 | 2 | 0 | 8 | . | . | . | .
CCOC(=O)C1=C(C)N=c2s/c(=C\c3ccc(OCC(=O)O)cc3)c(=O)n2C1c1ccc(OC(C)C)cc1 (stereo not drawn) | -7 | 18* | -6 | -7 | -12 | -10 | . | . | 3
CCOC(=O)c1sc2cc([N+](=O)[O-])cc(SCC(=O)OC)c2c1N | 7 | -7 | 4 | 15* | 8 | -5 | 29* | . | .
COc1cc(OC)cc(-c2nnc(SCC(=O)N(C(C)C)C(C)C)o2)c1 | 1 | 0 | -5 | 4 | 0 | -1 | . | . | .
COc1cccc(NC(=O)CN2C(=O)CSc3ccc(S(=O)(=O)N4CCC(C)CC4)cc32)c1 | -2 | -2 | 25 | -3 | -3 | . | . | . | .
